Source: PubChem BioAssay
The entries come from a sample that favours hits as a whole.
UPR XBP1 act: activators of adaptive XBP1 UPR arm, primary screen, cell-based, CHO-XBP1 luciferase reporter, luminescence, uHTS. IRE1-XBP1 UPR activation; percent of tunicamycin response, DMSO as zero. activation, % at 20 µM. AID 463104, 2010. 330,000 tested, 0.33% active;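 active = versus positive control, 20 µM dose yields 30% or more activation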
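Assay system: CHO-XBP1 luciferase reporter cells; Schedule: 6 h treatment, 37 °C; Detection: glow luminescence from Steady-Glo reagent; Benchmarks: high control tunicamycin 10 µg/mL final, low control DMSO vehicle only.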
CHOP UPR activ: activators of apoptotic CHOP UPR arm, primary screen, cell-based, CHO-CHOP luciferase reporter, luminescence, uHTS; activation, % at 10 µM; 330,000 tested, 0.34% active; UPR activation; percent of tunicamycin response over DMSO baseline;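 active = at 10 µM dose, activation of 40% or more, normalized to positive control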
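System: CHO-CHOP luciferase reporter cell line; amount: 500 cells/well; buffer or medium: F12 medium containing 10% fetal bovine serum; incubation: 6 h compound exposure at 37 °C after overnight seeding; measured by: luciferase luminescence after 10 min with Steady-Glo reagent; evaluation: % reporter activation, DMSO baseline versus tunicamycin full activation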
CHOP inhibitor: inhibitors of CHOP promoter induction, primary screen, cell-based, unfolded protein response, luciferase reporter; CHO-K1 CHOP-promoter luciferase, tunicamycin-induced, 15-18 h; inhibition, % at 10 µM; 220,000 tested, 3.8% active;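 active = compounds that reduced the stress-induced luciferase reporter signal by more than about 70% of percent inhibition, limit read from the data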
GAA850 FXN act: FXN promoter activators, primary screen, cell-based, luciferase luminescence, HEK293 lucGAA850. activation, % at 6 µM. 360,000 tested, 0.56% active. HEK293 lucGAA850 FXN promoter luciferase reporter, 24 h; percent of 10 µM SAHA response;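 active = activation above the average of all compounds screened plus 3 SD, cutoff fixed separately per campaign, cut at about 7.5% in these data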
Large screens that a line does not name were inactive.

CCN(CC)S(=O)(=O)c1ccc(Cl)c(C(=O)Nc2ccc(Cl)cc2[N+](=O)[O-])c1	CHOP inhibitor 79
ClCc1nnc(-c2cc3c(s2)CCCC3)o1	none (no result: UPR XBP1 act, CHOP UPR activ)
CN1C(=O)[C@H]2[C@@H](c3ccc(C(F)(F)F)cc3)N[C@]3(CCCN(Cc4ccc(Br)cc4)C3=O)[C@H]2C1=O	none (no result: UPR XBP1 act, CHOP UPR activ, CHOP inhibitor)
O=C(N[C@@H](Cc1ccccc1)C(=O)N[C@@H](Cc1ccccc1)C(=O)O)OCc1ccccc1	none (no result: CHOP inhibitor)
Cc1ccc(-c2nnc3n2N=C(c2ccc(Br)cc2)CS3)cc1	CHOP inhibitor 89
COc1ccc(CNC(=O)c2cccc3c(-c4cnn(C)c4)coc23)cc1OC	none (no result: UPR XBP1 act, CHOP UPR activ, CHOP inhibitor)
O=C(CCCCn1c(=O)[nH]c2ccccc2c1=O)N1CCN(c2cccc(C(F)(F)F)c2)CC1	CHOP inhibitor 88
CC(C)(C)Nc1nc(N2CCCC2)nc(N2CCCC2)n1	CHOP inhibitor 77
Cc1ccc(NC(=O)c2cc(S(=O)(=O)NCCc3ccccc3)ccc2F)cc1Cl	CHOP inhibitor 84.2
C=C(C)C1CC=C(C)/C(=N\NC(=O)CCC(=O)Nc2ccc(C)c(C)c2)C1 (centres undefined)	CHOP inhibitor 77
Cc1ccc(C)c(NC(=O)c2ccc3ccccc3n2)c1	CHOP inhibitor 80
CCOC(=O)C1=C(N)N2C(=O)C(C)SC2=C(C(=O)OCC)C1c1ccccc1 (centres undefined)	none
CCNC(=O)C1(C)CCN1C(=O)CCc1cccc(Cl)c1 (centres undefined)	none (no result: UPR XBP1 act, CHOP UPR activ, CHOP inhibitor)
CCC(C)(C)c1ccc(OCCCC[n+]2cccc(C)c2C)c(C(C)(C)CC)c1	CHOP inhibitor 79
CC(C)NC(=O)c1ccc2sc([C@H]3C[C@H](O)[C@@H](CO)O3)nc2c1	none (no result: UPR XBP1 act, CHOP UPR activ, CHOP inhibitor)
COCCNC(=O)/C(C#N)=C1\N=C(NC(=O)c2cccs2)c2ccccc21	none (no result: CHOP inhibitor)
CCc1ccc(-c2n[nH]nc2C2=CC(=O)C[C@H](c3ccc(F)cc3)C2)cc1	none (no result: UPR XBP1 act, CHOP UPR activ, CHOP inhibitor)
O=C1NC(Cc2ccc(O)cc2)c2nc3cc(Cl)ccc3c(=O)n2-c2cc3ccccc3cc21 (centres undefined)	none (no result: UPR XBP1 act, CHOP UPR activ, CHOP inhibitor)
Cc1ccc2nc(-c3cccc(NC(=O)c4ccc5c(c4)OCCO5)c3)oc2c1	none
COCCNC(=O)C1CCCN(C(=O)c2ccc(C(F)(F)F)nc2C)CC1 (centres undefined)	none (no result: UPR XBP1 act, CHOP UPR activ, CHOP inhibitor)
CC1=C(C(=O)OC2CCCCC2)C(c2cccs2)n2c(nc3ccccc32)N1 (centres undefined)	CHOP inhibitor 84
NC(=O)COC(=O)c1ccc(Cl)c(S(=O)(=O)N(Cc2ccccc2)c2ccc(Cl)cc2)c1	CHOP inhibitor 84.5
Cc1nn(-c2ccccc2)c(Cl)c1/C=N/NC(=O)OC(C)(C)C	none
CC(C)Cn1c(=O)c(C(=O)N/N=C/c2cccc(F)c2)c(O)c2ccccc21	CHOP inhibitor 82
CC(C)N1CCC1(C)C(=O)Nc1ccc2cn[nH]c2c1 (centres undefined)	none (no result: UPR XBP1 act, CHOP UPR activ, CHOP inhibitor)
COc1ccc(-n2c(=S)[nH]c3cc(C(=O)Nc4ccccc4OC)ccc3c2=O)cc1	UPR XBP1 act 32 (no result: GAA850 FXN act)
Cc1nc2sc(C#N)c(N)c2c2c1CCCC2	none (no result: CHOP inhibitor)
COc1cccc(-c2csc3nnc(SCC(=O)c4ccc(NC(C)=O)cc4)n23)c1	CHOP inhibitor 78.6
CCCCCCCC(=O)N/N=C(\C)c1ccc(N)cc1	none (no result: GAA850 FXN act)
Cc1cccc2c1[nH]c1nc(N/N=C\c3ccco3)nnc12	CHOP inhibitor 85.3 (no result: GAA850 FXN act)
CCCCN1/C(=C/c2ccc3ccccc3[n+]2CC)Sc2ccccc21	CHOP inhibitor 84.4
Cc1ccc(C2CC(=O)C(C=NCCN3CCN(C(=S)Nc4ccc(F)cc4)CC3)=C(O)C2)cc1 (centres undefined)	none
CC1CC(=O)c2c(cc3c(-c4c(O)cc(O)c5c(O)c6c(cc45)OC(C)CC6=O)c(O)cc(O)c3c2O)O1 (centres undefined)	CHOP inhibitor 82.0
COc1cc(CNc2nc(C)c([N+](=O)[O-])c(C)c2C#N)cc(OC)c1	CHOP inhibitor 71
Cc1cccc(C)c1OC(=O)CSc1nnc(-c2ccccc2O)o1	CHOP inhibitor 92
CCCCNCC1C(Oc2ccc(Cl)cc2)C(=O)N1c1ccccc1C (centres undefined)	CHOP inhibitor 77
COc1ccc(-c2csc(C3=C(O)CN(Cc4ccc(S(N)(=O)=O)cc4)C3=N)n2)cc1OC	none
CCOc1cc(/C=N\NC(=O)c2ccc(NC(=O)C(C)(C)C)cc2)ccc1OC(=O)c1cccc(C)c1	none
